{"data": "Published values gathered from unrelated publications", "target": "Mitogen-activated protein kinase 3 (MAPK3, Homo sapiens, UniProt P27361)", "note": "Lines come from different studies, so protocols differ."}
{"SMILES": "Cn1cncc1[C@@](O)(COc1ccc(C#N)cc1-c1ccc(OC(F)(F)F)cc1)c1ccc(C#N)cc1", "test": "cell-free assay, competition with immobilised ligand", "conditions": "1 µM", "measurement": "remaining binding", "value": "83%"}
{"SMILES": "COc1ncccc1-c1cnn2ccc(N3CCN(C(=O)OC(C)C)CC3)nc12", "test": "binding, competition with immobilised ligand", "conditions": "1 µM", "measurement": "remaining binding", "value": "100%"}
{"SMILES": "Cn1cc(-c2cc(F)cc(N3CCn4c(cc5c4CCCC5)C3=O)c2CO)cc(Nc2ccc(N3CCN(C4COC4)CC3)cn2)c1=O", "test": "enzyme activity, inhibitor", "conditions": "0.1 µM", "measurement": "inhibition", "value": "14%"}
{"SMILES": "COc1cc(Nc2ncc(F)c(Nc3ccc4c(n3)NC(=O)C(C)(C)O4)n2)cc(OC)c1OC", "test": "binding, competition with immobilised ligand", "conditions": "10 µM", "measurement": "inhibition", "value": "0%"}
{"SMILES": "C[C@@H](O)[C@H](N)C(=O)N1CCC[C@H]1C(=O)N1CCC[C@H]1C(=O)N[C@H](C(N)=O)[C@@H](C)O", "test": "enzyme activity, inhibitor", "conditions": "30 µM", "measurement": "inhibition", "value": "3%"}
{"SMILES": "Nc1ncc(-c2nc(N3CCOCC3)nc(N3CCOCC3)n2)c(C(F)F)n1", "test": "binding, competition with immobilised ligand", "conditions": "10 µM", "measurement": "remaining binding", "value": "89%"}
{"SMILES": "Cc1nn(C)cc1-c1nc2c(N3CCN(Cc4ccc(Cl)cc4)CC3)c(Cl)cnc2[nH]1", "test": "binding, competition with immobilised ligand", "conditions": "1 µM", "measurement": "remaining binding", "value": "100%"}
{"SMILES": "O=c1[nH]c2ccccc2n1C1CCN(Cc2ccc(-c3[nH]c4cc5ncnc5cc4nc3-c3ccccc3)cc2)CC1", "test": "cell-free assay", "conditions": "0.5 µM", "measurement": "remaining signal", "value": "118%"}
{"SMILES": "N#CC1(c2ccccn2)CCN(Cc2cc(C(=O)O)c(=O)n3ccccc23)CC1", "test": "cell-free assay, competition with immobilised ligand", "conditions": "1 µM", "measurement": "remaining binding", "value": "100%"}
{"SMILES": "CC(C)(C)c1cc(C=C(C#N)C#N)cc(Br)c1O", "test": "enzyme activity, inhibitor", "conditions": "0.5 µM", "measurement": "remaining activity", "value": "105%"}
{"SMILES": "CN[C@@]1(c2ccccc2Cl)CCCCC1=O", "test": "enzyme activity, inhibitor", "conditions": "30 µM", "measurement": "inhibition", "value": "-4%"}
